In ChEMBL document CHEMBL3091448, “Identification of potent and selective cathepsin S inhibitors containing different central cyclic scaffolds” (J Med Chem, 2013):

Key:
A20 = experiment: Inhibition of ovalbumin-induced antigen presentation in mouse A20 cells treated 1 hr before ovalbumin addition incubated for 16 hrs followed by co-cultured with DO10.10 T-cell hybridoma cells for 24 hrs assessed as IL-2 production by luminex single-bead analysis; assay type: functional, cell-based
Method in brief: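 A20 cells were seeded at 3 × 10⁵/mL and preincubated with compound for 1 h. Ovalbumin was then added (5 mg/mL final) for 16 h. Cells were washed three times with PBS, then DO10.10 T-cell hybridoma cells (2 × 10⁵/mL) were added. After 24 h, IL-2 was quantified by Luminex single-bead assay using two anti-IL-2 antibodies. IC50 is the mean of ≥2 independent experiments.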

Cathepsin B = Cathepsin B (Homo sapiens, UniProt P07858); experiment: Inhibition of human cathepsin-B using Z-Val-Val-Arg-AMC as substrate up to 20 mins by fluorescence assay
Method in brief: (§1)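 Fluorogenic quenched-peptide cleavage assay. Enzymes at 1 nM in 100 mM potassium phosphate pH 6.5, 5 mM EDTA-Na, 0.001% Triton X-100 and 5 mM DTT. Enzyme was added to the compound dilutions, then 20 μM substrate started the reaction: Z-Val-Val-Arg-AMC, or Z-Leu-Arg-AMC for CatK. Fluorescence (ex 360/em 465 nm) was read over 20 min. IC50 is the mean of ≥2 independent experiments.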

[1] = Effective permeability of the compound by PAMPA; assay type: ADME; settings: read-out: Peff
Procathepsin L = Procathepsin L (Homo sapiens, UniProt P07711); experiment: Inhibition of human cathepsin-L using Z-Val-Val-Arg-AMC as substrate up to 20 mins by fluorescence assay; method in brief: as §1
Sequence of Procathepsin L (P07711 whole entry): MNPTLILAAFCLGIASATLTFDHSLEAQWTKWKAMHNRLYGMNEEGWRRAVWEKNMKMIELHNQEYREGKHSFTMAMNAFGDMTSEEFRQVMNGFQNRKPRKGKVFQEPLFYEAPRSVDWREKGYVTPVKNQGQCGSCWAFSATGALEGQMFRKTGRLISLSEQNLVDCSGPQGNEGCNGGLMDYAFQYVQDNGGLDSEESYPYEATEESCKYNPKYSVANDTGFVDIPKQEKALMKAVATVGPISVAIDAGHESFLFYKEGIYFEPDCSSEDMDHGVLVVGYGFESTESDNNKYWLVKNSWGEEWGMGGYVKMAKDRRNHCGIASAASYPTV

Cathepsin K = target: T1, Cathepsin K (Homo sapiens, UniProt P43235); experiment: Inhibition of human cathepsin-K using Z-Leu-Arg-AMC as substrate up to 20 mins by fluorescence assay; method in brief: as §1
T1 sequence (P43235 whole entry): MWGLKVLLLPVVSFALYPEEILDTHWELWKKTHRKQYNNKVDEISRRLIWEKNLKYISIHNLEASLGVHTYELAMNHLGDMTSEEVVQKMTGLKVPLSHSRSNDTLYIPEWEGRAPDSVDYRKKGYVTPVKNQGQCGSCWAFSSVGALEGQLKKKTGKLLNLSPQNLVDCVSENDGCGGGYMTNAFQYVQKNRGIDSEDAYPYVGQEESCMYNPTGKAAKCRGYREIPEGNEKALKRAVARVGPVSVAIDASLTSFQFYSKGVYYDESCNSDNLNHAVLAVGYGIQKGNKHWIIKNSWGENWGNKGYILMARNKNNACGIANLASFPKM

[2] = Clearance in C57Bl/6 mouse at 2 mg/kg, iv and 9 mg/kg, po; assay type: ADME, organism-based; settings: in vivo
Method in brief: (§2)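 Male C57Bl/6 mice, 8 weeks old, 24−29 g. Dosing was by oral gavage at 9 mg/kg as an aqueous microsuspension in gelatin/NaCl (7.5%/0.62%), or by iv bolus at 2 mg/kg in aqueous NaCl/30% 1-methyl-2-pyrrolidone. Terminal blood (n = 2 per time point) was collected into EDTA tubes and spun at 4 °C to obtain plasma. Plasma levels were measured by LC−MS/MS after acetonitrile precipitation. Values are the mean of two experiments.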

Cathepsin S [3] = target: Cathepsin S (Mus musculus, UniProt O70370); experiment: Inhibition of mouse cathepsin-S using Z-Val-Val-Arg-AMC as substrate up to 20 mins by fluorescence assay; method in brief: as §1
Sequence of Cathepsin S (Mus musculus, UniProt O70370) (O70370 whole entry): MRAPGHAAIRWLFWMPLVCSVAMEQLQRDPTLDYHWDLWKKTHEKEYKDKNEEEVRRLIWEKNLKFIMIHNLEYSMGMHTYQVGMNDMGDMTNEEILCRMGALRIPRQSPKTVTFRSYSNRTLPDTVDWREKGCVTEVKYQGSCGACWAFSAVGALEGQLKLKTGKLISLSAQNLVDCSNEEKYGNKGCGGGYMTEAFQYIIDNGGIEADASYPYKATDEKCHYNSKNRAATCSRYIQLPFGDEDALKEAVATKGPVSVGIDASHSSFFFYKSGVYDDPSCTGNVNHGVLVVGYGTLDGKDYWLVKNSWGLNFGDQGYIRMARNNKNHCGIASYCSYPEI

Mus musculus [4] = experiment: Reduction of ovalbumin-induced IL-2 production in po dosed DO10.11 transgenic BALB/c mouse administered 30 mins before ovalbumin challenge measured after 4 hrs by luminex single-bead analysis; assay type: functional
Method in brief: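 DO10.11 BALB/c mice carrying a transgenic ovalbumin-peptide TCR were dosed orally with compound, then challenged iv with 1.0 mg low-endotoxin ovalbumin. Plasma IL-2 was measured at 4 h by Luminex bead assay using two anti-IL-2 antibodies. Groups had n = 8, and reduction was expressed versus the ovalbumin challenge group (ANOVA with Dunnett test).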

Mus musculus [5] = experiment: Dose normalized AUC in C57Bl/6 mouse at 9 mg/kg, po; assay type: ADME, organism-based; design: dose 9 mg/kg, route oral; settings: in vivo; method in brief: as §2
Plasma = experiment: Metabolic stability in human plasma assessed as compound remaining at 1000 ng/mL after 5 hrs; assay type: ADME, cell-free
Cathepsin S [6] = target: Cathepsin S (Homo sapiens, UniProt P25774); experiment: Inhibition of human cathepsin-S using Z-Val-Val-Arg-AMC as substrate up to 20 mins by fluorescence assay; method in brief: as §1
Sequence of Cathepsin S (Homo sapiens, UniProt P25774) (P25774 whole entry): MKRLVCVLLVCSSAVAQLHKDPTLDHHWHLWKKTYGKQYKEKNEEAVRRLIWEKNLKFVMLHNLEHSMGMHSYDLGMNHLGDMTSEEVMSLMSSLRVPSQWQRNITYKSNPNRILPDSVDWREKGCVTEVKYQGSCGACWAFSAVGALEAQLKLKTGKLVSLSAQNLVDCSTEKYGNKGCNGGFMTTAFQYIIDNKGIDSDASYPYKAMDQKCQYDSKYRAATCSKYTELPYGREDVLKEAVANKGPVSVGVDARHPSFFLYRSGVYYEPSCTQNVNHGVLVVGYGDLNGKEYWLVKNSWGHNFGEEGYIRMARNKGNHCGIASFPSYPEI

[7] = Oral bioavailability in C57Bl/6 mouse at 9 mg/kg; assay type: ADME, organism-based; settings: in vivo; method in brief: as §2
[8] = Half life in C57Bl/6 mouse at 2 mg/kg, iv; assay type: ADME, organism-based; design: dose 2 mg/kg, route intravenous; settings: in vivo; method in brief: as §2
[9] = Half life in C57Bl/6 mouse at 9 mg/kg, po; assay type: ADME, organism-based; design: dose 9 mg/kg, route oral; settings: in vivo; method in brief: as §2
[10] = Volume of distribution at steady state in C57Bl/6 mouse at 2 mg/kg, iv and 9 mg/kg, po; assay type: ADME, organism-based; settings: in vivo, read-out: Vdss; method in brief: as §2
[11] = Metabolic stability in NMRI mouse plasma assessed as compound remaining at 1000 ng/mL after 4 hrs; assay type: ADME, cell-free; settings: read-out: Stability
Method in brief: (§3)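 Heparinized pooled NMRI mouse plasma was spiked with compound at 1000 ng/mL and incubated at 37 °C in an orbital shaker. Aliquots (n = 3 per time point) were taken at 2 min, 1 h and 4 h and analysed by LC−MS/MS.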

Mus musculus [12] = experiment: Dose normalized AUC in C57Bl/6 mouse at 2 mg/kg, iv; assay type: ADME, organism-based; design: dose 2 mg/kg, route intravenous; settings: in vivo; method in brief: as §2
Homo sapiens = species on record: Homo sapiens; experiment: Selectivity ratio of IC50 for human cathepsin-K to IC50 for human cathepsin-S
[13] = Drug degradation in NMRI mouse plasma at 1000 ng/mL after 4 hrs; assay type: ADME, cell-free; settings: read-out: Drug degradation; method in brief: as §3

N#CC1(NC(=O)[C@@H]2C[C@@H](S(=O)(=O)c3ccccc3)C[C@H]2C(=O)N2CCC(O)CC2)CC1
IC50 (A20): 0.371 µM | IC50 (Cathepsin B): 5.7 µM | Papp [1]: 0.2 ×10⁻⁶ cm/s | IC50 (Procathepsin L): 4.6 µM | IC50 (Cathepsin K): > 25 µM

CC(=O)N1C[C@H](S(=O)(=O)c2ccccc2Cl)C[C@H]1C(=O)NC1(C#N)CC1
clearance [2]: 29 mL/min/kg | IC50 (A20): 0.019 µM | IC50 (Cathepsin S [3]): 0.002 µM | Activity (Mus musculus [4]): Dose-dependent effect | ED50 (Mus musculus [4]): 5 mg/kg | IC50 (Cathepsin B): 47.6 µM | AUC/dose (Mus musculus [5]): 309 ng·h/mL | Stability (Plasma): Stable | IC50 (Cathepsin S [6]): 0.001 µM | bioavailability [7]: 53% | half-life [8]: 18 min | half-life [9]: 30 min | IC50 (Procathepsin L): 29.7 µM | Vd [10]: 0.5 L/kg | remaining at 4 h, 1000 ng/mL [11]: 72% | AUC/dose (Mus musculus [12]): 581 ng·h/mL | IC50 (Cathepsin K): > 25 µM

N#CC1(NC(=O)[C@@H]2C[C@@H](S(=O)(=O)c3ccccc3)C[C@H]2C(=O)N2CC(O)C2)CC1
IC50 (A20): 0.572 µM | IC50 (Cathepsin B): 63.3 µM | IC50 (Cathepsin S [6]): 0.007 µM | IC50 (Procathepsin L): 16.2 µM | IC50 (Cathepsin K): > 25 µM

N#CC1(NC(=O)[C@@H]2C[C@@H](S(=O)(=O)c3ccccc3)C[C@H]2C(=O)N2CCCCC2)CC1
IC50 (A20): 0.005 µM | IC50 (Cathepsin B): 3.6 µM | IC50 (Procathepsin L): 4.2 µM | IC50 (Cathepsin K): > 25 µM

N#CCNC(=O)[C@@H]1C[C@@H](S(=O)(=O)CC2CC2)C[C@H]1C(=O)N1CCOCC1
IC50 (A20): 4.51 µM | Ratio IC50 (Homo sapiens): > 100 | IC50 (Cathepsin K): > 25 µM

N#CC1(NC(=O)[C@@H]2C[C@@H](S(=O)(=O)c3ccccc3Cl)CN2C(=O)C2CCCCC2)CC1
IC50 (A20): 0.002 µM | IC50 (Cathepsin S [3]): 0.0002 µM | metabolised at 4 h, 1000 ng/mL [13]: > 90% | IC50 (Cathepsin S [6]): 0.0003 µM | IC50 (Procathepsin L): 8.3 µM | IC50 (Cathepsin K): > 25 µM

N#CCNC(=O)[C@@H]1C[C@@H](S(=O)(=O)c2ccccc2)C[C@H]1C(=O)N1CCOCC1
clearance [2]: 39 mL/min/kg | IC50 (A20): 0.023 µM | IC50 (Cathepsin S [3]): 0.001 µM | IC50 (Cathepsin B): 6.2 µM | AUC/dose (Mus musculus [5]): 77 ng·h/mL | Stability (Plasma): Stable | IC50 (Cathepsin S [6]): 0.0007 µM | bioavailability [7]: 18% | Ratio IC50 (Homo sapiens): > 20000 | half-life [8]: 18 min | half-life [9]: 54 min | IC50 (Procathepsin L): 11.7 µM | Vd [10]: 0.5 L/kg | remaining at 4 h, 1000 ng/mL [11]: 99% | AUC/dose (Mus musculus [12]): 427 ng·h/mL | IC50 (Cathepsin K): 15.5 µM

C[C@@H]1CN(C(=O)[C@@H]2C[C@H](S(=O)(=O)c3ccccc3)C[C@H]2C(=O)NC2(C#N)CC2)C[C@H](C)O1
IC50 (A20): 0.001 µM | IC50 (Cathepsin B): 3.2 µM | IC50 (Procathepsin L): 2.7 µM | IC50 (Cathepsin K): > 25 µM

N#CCNC(=O)[C@@H]1CN(S(=O)(=O)c2ccccc2)C[C@H]1C(=O)N1CCOCC1
IC50 (A20): 4.24 µM | IC50 (Cathepsin S [6]): 0.271 µM | Ratio IC50 (Homo sapiens): > 90 | IC50 (Cathepsin K): > 25 µM

N#CCNC(=O)[C@@H]1C[C@@H](S(=O)(=O)c2ccccc2Cl)C[C@H]1C(=O)N1CCOCC1
IC50 (A20): 0.003 µM | Ratio IC50 (Homo sapiens): > 20000 | IC50 (Cathepsin K): > 25 µM

N#CC1(NC(=O)[C@@H]2C[C@@H](S(=O)(=O)c3ccccc3)C[C@H]2C(=O)N2CC3CCC(C2)O3)CC1
IC50 (A20): 0.016 µM | IC50 (Cathepsin B): 13.1 µM | IC50 (Cathepsin S [6]): 0.001 µM | IC50 (Procathepsin L): 4.1 µM | IC50 (Cathepsin K): > 25 µM

CN(C)C(=O)[C@@H]1C[C@H](S(=O)(=O)c2ccccc2)C[C@H]1C(=O)NC1(C#N)CC1
IC50 (A20): 0.091 µM | IC50 (Cathepsin B): 22.9 µM | IC50 (Cathepsin S [6]): 0.006 µM | IC50 (Procathepsin L): 24.9 µM | IC50 (Cathepsin K): > 25 µM

N#CC1(NC(=O)[C@@H]2C[C@@H](S(=O)(=O)c3ccccc3)C[C@H]2C(=O)N2CCCC2)CC1
IC50 (A20): 0.029 µM | IC50 (Cathepsin B): 7.1 µM | IC50 (Cathepsin S [6]): 0.002 µM | IC50 (Procathepsin L): 17 µM | IC50 (Cathepsin K): > 25 µM

N#CCNC(=O)[C@@H]1C[C@@H](S(=O)(=O)c2ccccc2C(F)(F)F)C[C@H]1C(=O)N1CCOCC1
IC50 (A20): 0.002 µM | Ratio IC50 (Homo sapiens): > 20000 | IC50 (Cathepsin K): > 25 µM
